In ChEMBL document CHEMBL1208737, “Synthesis and in vitro evaluation of N-alkyl-3-hydroxy-3-(2-imino-3-methyl-5-oxoimidazolidin-4-yl)indolin-2-one analogs as potential anticancer agents” (2010):

How the values were obtained:
Assay type in all cases: functional
CCRF-CEM = test: Growth inhibition of human CCRF-CEM cells by sulforhodamine B assay
Outline: (§1)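 Five-dose response testing across a 57-line human tumour panel (leukemia, non-small cell lung, colon, CNS, melanoma, ovarian, renal, prostate, breast), done after a single-dose primary screen run per the NCI method. Effect plotted against log10 molar drug concentration for each cell line. GI50 is the concentration giving a 50% reduction in net protein increase versus control cells.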

HL-60(TB) = test: Growth inhibition of human HL-60(TB) cells by sulforhodamine B assay; outline: as §1
K562 = test: Growth inhibition of human K562 cells by sulforhodamine B assay; outline: as §1
MOLT-4 = test: Growth inhibition of human MOLT4 cells by sulforhodamine B assay; outline: as §1
[1] = Growth inhibition of human […] cells by sulforhodamine B assay; outline: as §1
A549 = test: Growth inhibition of human A549 cells by sulforhodamine B assay
Outline: (§2)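 Five-dose response testing across the 57-line human tumour panel. Growth effect was plotted against log10 drug concentration for each cell line. GI50 is the molar concentration giving a 50% reduction in net protein increase relative to untreated control cells. TGI (total growth inhibition) and LC50 (concentration lethal to 50% of cells) were read from the same curves.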

EKVX = test: Growth inhibition of human EKVX cells by sulforhodamine B assay; outline: as §1
HOP-62 = test: Growth inhibition of human HOP62 cells by sulforhodamine B assay; outline: as §1
NCI-H226 = test: Growth inhibition of human NCI-H226 cells by sulforhodamine B assay; outline: as §1
NCI-H23 = test: Growth inhibition of human NCI-H23 cells by sulforhodamine B assay; outline: as §1
NCI-H322M = test: Growth inhibition of human NCI-H322M cells by sulforhodamine B assay; outline: as §1
NCI-H460 = test: Growth inhibition of human NCI-H460 cells by sulforhodamine B assay; outline: as §1
NCI-H522 = test: Growth inhibition of human NCI-H522 cells by sulforhodamine B assay; outline: as §1
COLO 205 = test: Growth inhibition of human COLO205 cells by sulforhodamine B assay; outline: as §1
HCC 2998 = test: Growth inhibition of human HCC2998 cells by sulforhodamine B assay; outline: as §1
HCT-116 = test: Growth inhibition of human HCT116 cells by sulforhodamine B assay; outline: as §1
HCT-15 = test: Growth inhibition of human HCT15 cells by sulforhodamine B assay; outline: as §1
HT-29 = test: Growth inhibition of human HT-29 cells by sulforhodamine B assay; outline: as §1
KM12 = test: Growth inhibition of human KM12 cells by sulforhodamine B assay; outline: as §1
SW-620 = test: Growth inhibition of human SW620 cells by sulforhodamine B assay; outline: as §1
SF-268 = test: Growth inhibition of human SF268 cells by sulforhodamine B assay; outline: as §1
SF-295 = test: Growth inhibition of human SF295 cells by sulforhodamine B assay; outline: as §1
SF-539 = test: Growth inhibition of human SF539 cells by sulforhodamine B assay; outline: as §1
SNB-19 = test: Growth inhibition of human SNB19 cells by sulforhodamine B assay; outline: as §1
SNB-75 = test: Growth inhibition of human SNB75 cells by sulforhodamine B assay; outline: as §1
LOX IMVI = test: Growth inhibition of human LOXIMVI cells by sulforhodamine B assay; outline: as §2
Malme-3M = test: Growth inhibition of human MALME-3M cells by sulforhodamine B assay; outline: as §1
M14 = test: Growth inhibition of human M14 cells by sulforhodamine B assay; outline: as §1
MDA-MB-435 = test: Growth inhibition of human MDA-MB-435 cells by sulforhodamine B assay; outline: as §1
SK-MEL-2 = test: Growth inhibition of human SK-MEL-2 cells by sulforhodamine B assay; outline: as §1
SK-MEL-28 = test: Growth inhibition of human SK-MEL-28 cells by sulforhodamine B assay; outline: as §1
SK-MEL-5 = test: Growth inhibition of human SK-MEL-5 cells by sulforhodamine B assay; outline: as §1
UACC-257 = test: Growth inhibition of human UACC257 cells by sulforhodamine B assay
Outline: (§3)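 Part of a 57-line human tumour cell panel run at five doses. Growth effect was plotted against log10 molar drug concentration for each cell line. GI50 is the concentration giving a 50% reduction in net protein increase relative to untreated control cells, read from the dose-response curve.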

UACC-62 = test: Growth inhibition of human UACC62 cells by sulforhodamine B assay; outline: as §3
IGROV-1 = test: Growth inhibition of human IGROV1 cells by sulforhodamine B assay; outline: as §1
OVCAR-3 = test: Growth inhibition of human OVCAR-3 cells by sulforhodamine B assay; outline: as §1
OVCAR-4 = test: Growth inhibition of human OVCAR4 cells by sulforhodamine B assay; outline: as §1
OVCAR-5 = test: Growth inhibition of human OVCAR5 cells by sulforhodamine B assay; outline: as §1
OVCAR-8 = test: Growth inhibition of human OVCAR8 cells by sulforhodamine B assay; outline: as §1
NCI/ADR-RES = test: Growth inhibition of human NCI/ADR-RES cells by sulforhodamine B assay; outline: as §1
SK-OV-3 = test: Growth inhibition of human SKOV3 cells by sulforhodamine B assay; outline: as §1
786-0 = test: Growth inhibition of human 786-0 cells by sulforhodamine B assay; outline: as §1
A498 = test: Growth inhibition of human A498 cells by sulforhodamine B assay; outline: as §1
ACHN = test: Growth inhibition of human ACHN cells by sulforhodamine B assay; outline: as §1
CAKI-1 = test: Growth inhibition of human Caki1 cells by sulforhodamine B assay; outline: as §1
RXF 393 = test: Growth inhibition of human RXF393 cells by sulforhodamine B assay; outline: as §1
SN12C = test: Growth inhibition of human SN12C cells by sulforhodamine B assay; outline: as §1
TK-10 = test: Growth inhibition of human TK10 cells by sulforhodamine B assay; outline: as §3
UO-31 = test: Growth inhibition of human UO31 cells by sulforhodamine B assay; outline: as §3
PC-3 = test: Growth inhibition of human PC3 cells by sulforhodamine B assay; outline: as §1
DU-145 = test: Growth inhibition of human DU145 cells by sulforhodamine B assay; outline: as §1
MCF7 = test: Growth inhibition of human MCF7 cells by sulforhodamine B assay; outline: as §1
MDA-MB-231 = test: Growth inhibition of human MDA-MB-231 cells by sulforhodamine B assay; outline: as §1
[2] = Growth inhibition of human Hs 578T cells by sulforhodamine B assay; outline: as §1
BT-549 = test: Growth inhibition of human BT549 cells by sulforhodamine B assay; outline: as §1
T47D = test: Growth inhibition of human T47D cells by sulforhodamine B assay; outline: as §3
MDA-MB-468 = test: Growth inhibition of human MDA-MB-468 cells by sulforhodamine B assay; outline: as §1
[3] = read-out: LC50 (the source's name)

SMILES: COc1ccc(CN2C(=O)C(O)(C3C(=O)NC(=N)N3C)c3ccccc32)cc1 (centres undefined)
- GI50 (CCRF-CEM): 2.18 µM
- CC50 (CCRF-CEM; [3]): > 100 µM
- GI50 (HL-60(TB)): 4.91 µM
- LC50 (HL-60(TB)): > 100 µM
- GI50 (K562): 3.73 µM
- CC50 (K562; [3]): > 100 µM
- GI50 (MOLT-4): 4.79 µM
- CC50 (MOLT-4; [3]): > 100 µM
- GI50 [1]: 2.87 µM
- CC50 [1, 3]: > 100 µM
- GI50 (A549): 43.6 µM
- LC50 (A549): > 100 µM
- GI50 (EKVX): 71.7 µM
- LC50 (EKVX): > 100 µM
- GI50 (HOP-62): 4.31 µM
- CC50 (HOP-62; [3]): > 100 µM
- GI50 (NCI-H226): 38.4 µM
- CC50 (NCI-H226; [3]): > 100 µM
- GI50 (NCI-H23): 13.9 µM
- LC50 (NCI-H23): > 100 µM
- GI50 (NCI-H322M): 41.1 µM
- CC50 (NCI-H322M; [3]): > 100 µM
- GI50 (NCI-H460): 29 µM
- LC50 (NCI-H460): > 100 µM
- GI50 (NCI-H522): 3.65 µM
- LC50 (concentration killing 50% of cells) (NCI-H522): > 100 µM
- GI50 (COLO 205): 19.9 µM
- CC50 (COLO 205; [3]): > 100 µM
- GI50 (HCC 2998): 12.8 µM
- LC50 (HCC 2998): 63.9 µM
- GI50 (HCT-116): 2.4 µM
- LC50 (HCT-116): > 100 µM
- GI50 (HCT-15): 11.8 µM
- LC50 (concentration killing 50% of starting cells) (HCT-15): > 100 µM
- GI50 (HT-29): 4.06 µM
- LC50 (HT-29): > 100 µM
- GI50 (KM12): 2.87 µM
- CC50 (KM12; [3]): 80.4 µM
- GI50 (SW-620): 4.12 µM
- CC50 (SW-620; [3]): > 100 µM
- GI50 (SF-268): 5 µM
- CC50 (SF-268; [3]): > 100 µM
- GI50 (SF-295): 26 µM
- CC50 (SF-295; [3]): > 100 µM
- GI50 (SF-539): 3.73 µM
- CC50 (SF-539; [3]): > 100 µM
- GI50 (SNB-19): 30.6 µM
- CC50 (SNB-19; [3]): > 100 µM
- GI50 (SNB-75): 28.8 µM
- CC50 (SNB-75; [3]): > 100 µM
- GI50 (LOX IMVI): 8.09 µM
- CC50 (LOX IMVI; [3]): > 100 µM
- GI50 (Malme-3M): 27.4 µM
- CC50 (Malme-3M; [3]): > 100 µM
- GI50 (M14): 4.93 µM
- LC50 (M14): > 100 µM
- GI50 (MDA-MB-435): 10.6 µM
- CC50 (MDA-MB-435; [3]): > 100 µM
- GI50 (SK-MEL-2): 95.2 µM
- CC50 (SK-MEL-2; [3]): > 100 µM
- GI50 (SK-MEL-28): 36.9 µM
- CC50 (SK-MEL-28; [3]): > 100 µM
- GI50 (SK-MEL-5): 37.3 µM
- CC50 (SK-MEL-5; [3]): > 100 µM
- GI50 (UACC-257): 6.28 µM
- LC50 (UACC-257): > 100 µM
- GI50 (UACC-62): 27.7 µM
- CC50 (UACC-62; [3]): > 100 µM
- GI50 (IGROV-1): 3.26 µM
- CC50 (IGROV-1; [3]): > 100 µM
- GI50 (OVCAR-3): 2.29 µM
- CC50 (OVCAR-3; [3]): 30.1 µM
- GI50 (OVCAR-4): 7.13 µM
- CC50 (OVCAR-4; [3]): > 100 µM
- GI50 (OVCAR-5): 42.1 µM
- CC50 (OVCAR-5; [3]): > 100 µM
- GI50 (OVCAR-8): 3.52 µM
- CC50 (OVCAR-8; [3]): > 100 µM
- GI50 (NCI/ADR-RES): 1.99 µM
- CC50 (NCI/ADR-RES; [3]): > 100 µM
- GI50 (SK-OV-3): 45.5 µM
- CC50 (SK-OV-3; [3]): > 100 µM
- GI50 (786-0): 23 µM
- CC50 (786-0; [3]): > 100 µM
- GI50 (A498): > 100 µM
- CC50 (A498; [3]): > 100 µM
- GI50 (ACHN): > 100 µM
- CC50 (ACHN; [3]): > 100 µM
- GI50 (CAKI-1): 53.9 µM
- CC50 (CAKI-1; [3]): > 100 µM
- GI50 (RXF 393): 7.4 µM
- CC50 (RXF 393; [3]): > 100 µM
- GI50 (SN12C): > 100 µM
- CC50 (SN12C; [3]): > 100 µM
- GI50 (TK-10): > 100 µM
- CC50 (TK-10; [3]): > 100 µM
- GI50 (UO-31): 83.2 µM
- CC50 (UO-31; [3]): > 100 µM
- GI50 (PC-3): 46.9 µM
- CC50 (PC-3; [3]): > 100 µM
- GI50 (DU-145): 21.4 µM
- CC50 (DU-145; [3]): > 100 µM
- GI50 (MCF7): 6.93 µM
- LC50 (concentration killing 50% of starting cells) (MCF7): > 100 µM
- GI50 (MDA-MB-231): 19.4 µM
- CC50 (MDA-MB-231; [3]): > 100 µM
- GI50 [2]: 60.3 µM
- CC50 [2, 3]: > 100 µM
- GI50 (BT-549): 8.45 µM
- LC50 (BT-549): 97 µM
- GI50 (T47D): 32 µM
- LC50 (T47D): > 100 µM
- GI50 (MDA-MB-468): 11.6 µM
- LC50 (concentration causing 50% net cell kill) (MDA-MB-468): > 100 µM
